Results on 58 molecules are retold here after ChEMBL document CHEMBL1124455, “Benzodiazepine receptor binding activity of 6,9-disubstituted purines” (J Med Chem, 1989).

The pIC50 is −log10 of the IC50, conventionally taken in molar units. Low values mean a high IC50, high ones a low IC50. Usually inhibition stands for the share of the control response that was lost under treatment. Read a high inhibition as a strong effect.

SMILES strings stand for the structures. pIC50: −log10 of the molar value.

The test system of assay [1] is Rattus norvegicus. The assay is described as follows: Effect on conflict responding in Long-Evans rats when 10 mg/kg was administered by oral gavage in a modified Geller-Seifter conflict schedule. The class given is functional. In a few lines:
(§1)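 Rats on a modified Geller-Seifter operant conflict schedule were dosed by oral gavage as a 0.5% methylcellulose suspension 60 min before the session. Shock was 0.00 mA for the first response in each conflict period, rising 0.05 mA with each further response. The value is the percent change in conflict responses from the preceding day, as mean and SEM of at least four rats.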

The subject of assay [2] is Rattus norvegicus. The assay is described as follows: Effect on conflict responding in Long-Evans rats when 25 mg/kg was administered by oral gavage in a modified Geller-Seifter conflict schedule. Format: functional. In a few lines: (§2)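 Rats run on a modified Geller-Seifter conflict schedule. Shock was 0.00 mA for the first response of each conflict period, rising by 0.05 mA per successive response. 25 mg/kg given by oral gavage as a 0.5% methylcellulose suspension, 60 min before the operant session. Result is percent change in conflict responses versus the preceding day, mean and SEM, at least four rats.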

Assay [3] relates to Rattus norvegicus. The assay is described as follows: Effect on conflict responding in Long-Evans rats when 5 mg/kg was administered by oral gavage in a modified Geller-Seifter conflict schedule. Format: functional. In short, it runs like this: as §1
The target of assay [4] is GABA-A receptor; anion channel. The assay is described as follows: Concentration that inhibits binding of 1.5 nM [3H]diazepam to rat brain benzodiazepine receptor. In short, it runs like this: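 Membranes from male Sprague-Dawley rat brain (110–220 g; cerebellum and pons medulla removed), homogenized in 0.32 M sucrose. The 30000g pellet was stored frozen and resuspended in Tris-HCl pH 7.5. Filtered on GF/C and washed with ice-cold buffer, then scintillation counted.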

Assay [5] addresses T1, GABA-A receptor; anion channel (Rattus norvegicus) (UniProt O09028+P15431+P18506+P18508+P19969+P20236+P23574+P23576+P28471+P28473+P30191+P62813+P63079+P63138+Q91ZM7+Q9ES14). The assay is described as follows: The percent inhibition of [3H]diazepam binding to the benzodiazepine receptor of rat brain elicited by 100 uM of compound.
The test system of assay [6] is Rattus norvegicus. The assay is described as follows: Effect on conflict responding in Long-Evans rats when 25 mg/kg was administered by oral gavage in a modified Geller-Seifter conflict schedule and the value ranges from -10 to + 13. Format: functional. In short, it runs like this: as §2
Assay [7] addresses T1, GABA-A receptor; anion channel (Rattus norvegicus). The assay is described as follows: Percent inhibition of [3H]diazepam binding to rat brain GABA-A benzodiazepine receptor at 100 uM. In short, it runs like this: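 Membranes from male Sprague-Dawley rat brain (110–220 g; cerebellum and pons medulla removed), homogenized in 0.32 M sucrose. The 30000g pellet was stored frozen and resuspended in Tris-HCl pH 7.5. […] Filtered on GF/C and washed with ice-cold buffer, then scintillation counted. Percent inhibition of specific binding at 100 μM; IC50 usually determined when >75%.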

Setting [8] is: in the assay text read “10 uM” for “100 uM”.

On to `CNC1=Nc2ccc(Cl)cc2C(c2ccccc2)=[N+]([O-])C1` [CHLORDIAZEPOXIDE], for which the figures for the Change in conflict in assay [1], in assay [2] and in assay [3] were 46%, 67% and 24%, respectively. Further, in assay [4], the pIC50 was 6.70.
In assay [5], `CN(C)c1ncnc2c1ncn2Cc1cccc(C(F)(F)F)c1` had an inhibition of 49%.
In the case of `COc1ncnc2c1ncn2Cc1ccccc1` [9-BENZYL-6-METHOXY-9H-PURINE], in assay [2], the Change in conflict is reported as 26%. Further, the pIC50 in assay [4] was 4.85.
As for `c1ccc(Cn2cnc3c(N4CCC4)ncnc32)cc1`, in assay [2], the Change in conflict is listed as -7%. Moreover, in assay [4], the pIC50 is 4.82.
`CN(C)c1ncnc2c1ncn2Cc1ccc(O)cc1` returned an inhibition in assay [5] (setting [8]) of 15%.
In turn, `CN(C)c1ncnc2c1ncn2Cc1cccc([N+](=O)[O-])c1` displayed an inhibition in assay [5] of 48%.
With `CN(C)c1ncnc2c1ncn2Cc1cccc(F)c1`, the pIC50 in assay [4] is 5.14.
Molecule `Cc1ccccc1Cn1cnc2c(N(C)C)ncnc21` showed an inhibition in assay [5] of 70%.
`CN(C)c1ncnc2c1ncn2Cc1ccc(C#N)cc1`: in assay [5], the inhibition was 26%.
As for `CN(C)c1ncnc2c1ncn2Cc1ccccc1`, the Change in conflict in assay [2] is given as -17%. This molecule gave a negative-log IC50 (pIC50) in assay [4] of 4.89.
With `CN(c1ncnc2c1ncn2Cc1ccccc1)C1CCCC1`, the Change in conflict in assay [6] was -10%. In addition, the negative logarithm of the IC50 (pIC50) in assay [4] was 4.85.
The molecule `CN(C)c1ncnc2c1ncn2C(c1ccccc1)c1ccccc1` had a negative logarithm of the IC50 (pIC50) in assay [4] of 4.77.
With `CN(C)c1ncnc2c1ncn2Cc1cccc(N)c1`, the Change in conflict in assay [2] turned out to be 4%. In addition, the pIC50 in assay [4] was 6.05.
In turn, `CN(C)c1ncnc2c1ncn2Cc1cccc(I)c1` returned an inhibition in assay [5] of 64%.
In turn, `CCN(C)c1ncnc2c1ncn2Cc1ccccc1` had a negative logarithm of the IC50 (pIC50) in assay [4] of 4.72.
Regarding `CN(C)c1ncnc2c1ncn2Cc1cccc(O)c1`, in assay [2], the Change in conflict is listed as 2%. The molecule also showed a negative logarithm of the IC50 (pIC50) in assay [4] of 5.92.
For `c1ccc(Cn2cnc3c(NC4CC4)ncnc32)cc1`, the inhibition in assay [7] worked out at 68%.
`CN(C)c1ncnc2c1ncn2Cc1ccc(OCc2ccccc2)cc1` returned an inhibition in assay [5] of 11%.
`CCN(CC)c1ncnc2c1ncn2Cc1ccccc1`: the inhibition in assay [5] turned out to be 83%.
Turning to `CSc1ncnc2c1ncn2Cc1ccccc1`, the Change in conflict in assay [2] came out at 13%. In assay [4], this molecule had a pIC50 of 5.48.
On to `COc1ccccc1Cn1cnc2c(N(C)C)ncnc21`, for which the pIC50 in assay [4] is 4.70.
`CN(C)c1ncnc2c1ncn2Cc1ccccc1[N+](=O)[O-]` yielded an inhibition in assay [5] (setting [8]) of 48%.
Regarding `Oc1ncnc2c1ncn2Cc1ccccc1`, the pIC50 in assay [4] is 4.72.
Consider `CN(C)c1ncnc2c1ncn2Cc1cccc(CO)c1`, for which the Change in conflict in assay [2] was 4%. Besides, the pIC50 in assay [4] is 5.30.
In the case of `CC(=O)Oc1cccc(Cn2cnc3c(N(C)C)ncnc32)c1`, the Change in conflict in assay [2] was 2%. In assay [4], this molecule had a negative-log IC50 (pIC50) of 6.36.
For `CNc1ncnc2c1ncn2Cc1ccccc1`, the Change in conflict in assay [2] was -3%. The same molecule had a pIC50 in assay [4] of 4.62.
As for `CN(C)c1ncnc2c1ncn2-c1ccccc1`, the inhibition in assay [7] turned out to be 0%.
`CN(C)c1ncnc2c1ncn2C1CCCc2ccccc21` (stereo unspecified): the pIC50 in assay [4] is 4.66.
In assay [5], `CN(C)c1ncnc2c1ncn2Cc1ccc([N+](=O)[O-])cc1` came in with an inhibition of 23%.
The molecule `COc1cccc(Cn2cnc3c(N(C)C)ncnc32)c1` returned an inhibition in assay [5] of 70%.
In the case of `C[C@H](c1ccccc1)n1cnc2c(N(C)C)ncnc21`, the inhibition in assay [5] was 56%.
Same read-out and setting: the figure for `CN(C)c1ncnc2c1ncn2CCc1ccccc1` is 0%.
`c1ccc(Cn2cnc3cncnc32)cc1` showed an inhibition in assay [7] of 34%.
As to `CN(C)c1ncnc2c1ncn2Cc1cccc(OC(=O)C(C)(C)C)c1`, the Change in conflict in assay [2] came out at 6%. In assay [4], this molecule showed a negative-log IC50 (pIC50) of 5.80.
For `CN(C)c1ncnc2c1ncn2Cc1cccc(Cl)c1`, in assay [5], the inhibition is 59%.
For the molecule `CN(C)c1ncnc2c1ncn2Cc1ccccc1N`, in assay [5] (setting [8]), the inhibition is 19%.
For the molecule `CN(C)c1ncnc2c1ncn2Cc1cccc(Br)c1`, the inhibition in assay [5] amounted to 63%.
As to `CN(C)c1ncnc2c1ncn2Cc1ccc(F)cc1`, the inhibition in assay [5] was found to be 23%.
`OCCNc1ncnc2c1ncn2Cc1ccccc1` came in with an inhibition in assay [7] of 73%.
Take `Nc1ncnc2c1ncn2Cc1ccccc1` [9-BENZYL-9H-ADENINE]: the negative-log IC50 (pIC50) in assay [4] is 4.43.
Regarding `CCNc1ncnc2c1ncn2Cc1ccccc1`, the pIC50 in assay [4] was 4.72.
In assay [5], `CN(C)c1ncnc2c1ncn2Cc1cccc(C#N)c1` gave an inhibition of 70%.
The same measure, in the same setting: as for `Cc1cccc(Cn2cnc3c(N(C)C)ncnc32)c1`, the figure is 62%; as for `Cc1ccc(Cn2cnc3c(N(C)C)ncnc32)cc1`, 22%.
Take `CN(C)c1ncnc2c1ncn2Cc1ccccc1F`: in assay [2], the Change in conflict was 17%. The same molecule showed a negative-log IC50 (pIC50) in assay [4] of 5.27.
Take `CN(C)c1ncnc2nc[nH]c12`: the inhibition in assay [5] turned out to be 57%.
For `c1ccc(Cn2cnc3c(N4CCCC4)ncnc32)cc1`, the Change in conflict in assay [2] worked out at 10%. Also, in assay [4], the pIC50 is 4.80.
The molecule `CC(=O)Nc1ccc(Cn2cnc3c(N(C)C)ncnc32)cc1` had an inhibition in assay [5] of 22%.
`CN(C)c1ncnc2c1ncn2CCCc1ccccc1` displayed an inhibition in assay [5] of 0%.
As to `Cn1cnc2c(ncn2Cc2ccccc2)c1=O`, in assay [2], the Change in conflict is -16%. The molecule also showed a negative-log IC50 (pIC50) in assay [4] of 4.81.
`CN(C)c1ncnc2c1ncn2Cc1ccc(N)cc1` yielded an inhibition in assay [5] of 67%.
Same read-out and setting: as for `CN(C)c1ncnc2c1ncn2C`, the figure is 0%.
For `CN(C)c1ncnc2c1ncn2C1Cc2ccccc2C1`, in assay [7], the inhibition stood at 48%.
In assay [4], `CN(C)c1ncnc2c1ncn2Cc1ccccc1Cl` showed a pIC50 of 4.89.
`Clc1ncnc2c1ncn2Cc1ccccc1` yielded an inhibition in assay [5] of 40%.
`C[C@@H](c1ccccc1)n1cnc2c(N(C)C)ncnc21`: in assay [2], the Change in conflict was 5%. This molecule also gave a negative logarithm of the IC50 (pIC50) in assay [4] of 5.68.
`COc1ccc(Cn2cnc3c(N(C)C)ncnc32)cc1` yielded an inhibition in assay [5] of 0%.
As for `CN(C)c1ncnc2c1ncn2Cc1ccc(Cl)cc1`, the inhibition in assay [5] came to 24%.
